Changes are numbered by the printed parent chain. The source made the active and inactive calls. No cut-off for these calls is given here.

The values below come from ChEMBL document CHEMBL1156489, “Small molecule receptor agonists and antagonists of CCR3 provide insight into mechanisms of chemokine receptor activation” (J Biol Chem, 2007).

Assay [1] relates to T1, C-C chemokine receptor type 3 (Homo sapiens), P51677 [E287Q].
T1 sequence (whole entry): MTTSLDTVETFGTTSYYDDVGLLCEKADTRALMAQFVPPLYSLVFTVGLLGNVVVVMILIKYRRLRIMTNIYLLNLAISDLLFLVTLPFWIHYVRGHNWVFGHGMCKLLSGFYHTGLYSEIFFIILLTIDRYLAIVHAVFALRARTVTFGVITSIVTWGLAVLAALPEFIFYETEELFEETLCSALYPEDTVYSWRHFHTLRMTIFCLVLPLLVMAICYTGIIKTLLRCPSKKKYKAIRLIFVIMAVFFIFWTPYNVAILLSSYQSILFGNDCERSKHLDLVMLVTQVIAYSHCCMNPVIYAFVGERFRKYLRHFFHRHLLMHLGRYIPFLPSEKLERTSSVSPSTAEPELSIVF
Description: Agonist activity at human recombinant CCR3 E287Q mutant expressed in mouse L1.2 cells assessed as induction of chemotaxis. In kind it is functional, cell-based. The essentials: (§1)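 L1.2 cells transfected with CCR3 (stable line kept in 1 mg/ml G-418, or transient electroporation at 1 μg DNA/1 × 10^6 cells, then overnight 10 mM sodium butyrate). Duplicate agonist concentrations in RPMI/0.1% BSA were placed in the lower wells and 2 × 10^5 cells on the upper filter (5 μm pores). After 5 h at 37°C, 5% CO2, migrated cells were counted by hemocytometer and expressed as % migrating.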

For assay [2], the target named is T2, C-C chemokine receptor type 3 (Homo sapiens) (UniProt P51677).
T2 sequence (whole entry): T1 sequence (whole entry) with Q287E
Description: Agonist activity at human recombinant CCR3 expressed in eosinophils. In kind it is functional. In outline: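 Gated autofluorescence forward scatter (shape change) assay. Granulocytes from healthy-donor blood were isolated on plasma/Percoll gradients and pre-incubated at 5×10^6 cells/ml for 30 min at room temperature in GAFS buffer (PBS, 0.9 mM CaCl2, 0.5 mM MgCl2, 10 mM HEPES, 10 mM glucose, 0.1% BSA). Cells were exposed to varying compound concentrations for 4 min at 37°C, chilled, fixed and read by flow cytometry.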

For assay [3], the target named is T2, C-C chemokine receptor type 3 (Homo sapiens). The experiment in a line: Reduction of human recombinant CCR3 expression in mouse L1.2 cells relative to control. Set-up: scale not given: the % may be the effect or the level left. In kind it is cell-based. The essentials: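 In duplicate, 1 × 10^6 CCR3-L1.2 cells in ice-cold medium were warmed to 37°C for 20 min, then given stimulus (100 nM CCL11 or 10 μM compound) for 20 min; ice-held tubes and a buffer tube served as controls. Surface CCR3 was measured by anti-CCR3 flow cytometry as mean fluorescence minus isotype, expressed as % of buffer-treated cells.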

Assay [4] relates to T3, C-C chemokine receptor type 3 (Homo sapiens), P51677 [Y113A].
T3 sequence (whole entry): T1 sequence (whole entry) with Y113A, Q287E
The experiment in a line: Agonist activity at human recombinant CCR3 Y113A mutant expressed in mouse L1.2 cells assessed as induction of chemotaxis. In kind it is functional, cell-based. In outline: as §1

For assay [5], the target named is T2, C-C chemokine receptor type 3 (Homo sapiens). Description: Agonist activity at human recombinant CCR3 expressed in mouse L1.2 cells assessed as receptor internalization at 10 uM after 20 mins by flow cytometry. A general note: In flow cytometry, cells or beads pass a laser one at a time.
Assay [6] has as its system T4, C-C chemokine receptor type 3 (Homo sapiens), P51677 [Y41A].
T4 sequence (whole entry): T1 sequence (whole entry) with Y41A, Q287E
Description: Agonist activity at human recombinant CCR3 Y41A mutant expressed in mouse L1.2 cells assessed as induction of chemotaxis. In kind it is functional, cell-based. In outline:
as §1

Assay [7] concerns the target T2, C-C chemokine receptor type 3 (Homo sapiens). Description: Agonist activity at human recombinant CCR3 expressed in mouse L1.2 cells assessed as induction of chemotaxis. In kind it is functional, cell-based. In outline: as §1

`O=C(Cc1cccc2occc12)Nc1cc[n+](CCCc2ccccc2)c(Br)c1`: the result in assay [1], in assay [4] and in assay [6] was inactive. Further, the Activity entry in assay [2] is “Dose-dependent effect”; in assay [3] it was 59.4%; in assay [7], “Dose-dependent effect”. In addition, the result in assay [5] was Active.
